SMILES strings stand for the structures. pIC50: −log10 of the molar value.

Series [1] in a line: Bioavailability in monkey (dose 10 mg/kg i.d.). The format is ADME, organism-based. The conditions noted are these: primates, in vivo. The method, boiled down:
(§1)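 Male cynomolgus monkeys (3–5 kg) salt-depleted with furosemide 5 mg/kg po on days 7 and 1 plus a low-salt diet. Fasted, pentobarbital anesthesia. Intraduodenal dose of 10 mg/kg as HCl salt solution. Portal and systemic plasma drug levels measured by bioassay. Bioavailability = dose-normalized AUCid/AUCiv ×100 (trapezoidal integration; iv fit biexponential), mean ± SEM.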

Series [2] has as its system Mustela putorius furo. Nature of the series: Average area under curve value dosed at 0.3 mg/kg, iv in ferrets. The conditions noted are these: ferret, in vivo.
Series [3] deals with T1, Renin (Homo sapiens, UniProt P00797).
T1 sequence (P00797 whole entry): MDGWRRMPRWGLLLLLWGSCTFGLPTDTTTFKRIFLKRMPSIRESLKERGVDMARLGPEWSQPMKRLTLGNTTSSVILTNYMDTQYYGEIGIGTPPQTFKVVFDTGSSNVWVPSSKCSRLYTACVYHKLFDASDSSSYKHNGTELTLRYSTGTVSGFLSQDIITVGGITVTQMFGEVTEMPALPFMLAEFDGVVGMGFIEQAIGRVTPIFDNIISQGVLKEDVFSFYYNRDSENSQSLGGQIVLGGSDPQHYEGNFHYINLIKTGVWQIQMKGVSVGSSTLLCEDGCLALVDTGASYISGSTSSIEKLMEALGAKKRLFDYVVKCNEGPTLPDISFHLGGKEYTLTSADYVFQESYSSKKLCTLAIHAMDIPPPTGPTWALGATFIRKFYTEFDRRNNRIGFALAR
Put plainly: In vitro activity against human renin (pH 6.0).

Series [4] in a line: (§2) Average peak plasma drug concentration after id dose of 10 mg/kg in ferrets(Plasma samples collected from portal blood). To be noted: ferret, plasma (from portal blood).
Series [5] can be described thus: Average peak plasma drug concentration after id dose of 10 mg/kg in ferrets(Plasma samples collected from arterial blood). The conditions noted are these: ferret, plasma (from arterial blood).
The nature of series [6]: Partition coefficient (logD6.5). To be noted: octanol/water, pH 6.5.
Series [7] is described as follows: Partition coefficient (logD7.4). To be noted: octanol/water, pH 7.4.
The test system of series [8] is Mustela putorius furo. Nature of the series: (§3) Average area under curve value dosed at 10 mg/kg, id in ferrets. The conditions noted are these: ferret, in vivo, other.
The target of series [9] is T1, Renin. The class given is cell-free, Plasma.
Series [10] is described as follows: Average peak plasma drug concentration after iv dose of 0.3 mg/kg in ferrets. The conditions noted are these: ferret, plasma.
The nature of series [11]: Bioavailability in ferret. To be noted: in vivo.
A short description of series [12]: as §2. Further details: dose 10 mg/kg, route intraduodenal. The class given is ADME, organism-based, Mustela putorius furo. To be noted: ferret, read-out: Average peak Concn. The method, boiled down:
(§4)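 Fasted male Fitch ferrets (0.4–1.2 kg) under Inactin anesthesia (100–120 mg/kg ip), catheterized in carotid artery, jugular vein, portal vein and trachea. Single 10 mg/kg intraduodenal dose of HCl salt solution. 6 portal and 7 arterial samples taken over 180 min. Plasma drug measured by renin-inhibition bioassay with serial dilution and acetonitrile precipitation. AUC by trapezoidal integration; peak is the mean of each animal's maximum.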

Series [13] is described as follows: Bioavailability in monkey (i.d. dosing). The class given is ADME, organism-based. The conditions noted are these: in vivo. The method, boiled down:
as §1

In a further series the target is Pepsin A (Sus scrofa) (UniProt P00791). Put plainly: Inhibitory activity against porcine pepsin at a concentration of 1 x 10e-5 M.
For series [14], the target named is Cathepsin D (Homo sapiens) (UniProt P07339). Put plainly: Inhibitory activity against human cathepsin D at a concentration of 1 x 10e-5 M. The method, boiled down: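 Human spleen cathepsin D, purified by hemoglobin affinity chromatography and assayed with hemoglobin substrate.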
Series [15] concerns Mustela putorius furo. The series is described as §3. The class given is ADME, organism-based. Set-up: dose 10 mg/kg, route intraduodenal. The conditions noted are these: ferret, in vivo, other. The method, boiled down: as §4
Series [16] in a line: Inhibitory activity against monkey plasma at pH 7.4. To be noted: Cercopithecidae.
The target of a further series is T2, Cathepsin D (Bos taurus) (UniProt P80209).
T2 sequence (whole entry): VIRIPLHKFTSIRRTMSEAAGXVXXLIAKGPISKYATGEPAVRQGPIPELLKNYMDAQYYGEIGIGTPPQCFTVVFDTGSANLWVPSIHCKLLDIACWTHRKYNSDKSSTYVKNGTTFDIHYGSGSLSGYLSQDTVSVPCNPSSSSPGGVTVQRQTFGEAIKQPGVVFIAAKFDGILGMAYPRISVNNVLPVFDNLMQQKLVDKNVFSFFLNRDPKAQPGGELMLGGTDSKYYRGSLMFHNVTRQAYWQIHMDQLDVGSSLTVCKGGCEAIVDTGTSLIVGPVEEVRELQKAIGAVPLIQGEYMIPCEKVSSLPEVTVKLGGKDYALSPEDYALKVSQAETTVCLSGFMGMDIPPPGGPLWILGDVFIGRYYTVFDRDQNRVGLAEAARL
Nature of the series: Inhibitory activity against bovine cathepsin D at a concentration of 1 x 10e-5 M.

Series [17] deals with T3, Cathepsin G (Homo sapiens) (UniProt P08311).
T3 sequence (whole entry): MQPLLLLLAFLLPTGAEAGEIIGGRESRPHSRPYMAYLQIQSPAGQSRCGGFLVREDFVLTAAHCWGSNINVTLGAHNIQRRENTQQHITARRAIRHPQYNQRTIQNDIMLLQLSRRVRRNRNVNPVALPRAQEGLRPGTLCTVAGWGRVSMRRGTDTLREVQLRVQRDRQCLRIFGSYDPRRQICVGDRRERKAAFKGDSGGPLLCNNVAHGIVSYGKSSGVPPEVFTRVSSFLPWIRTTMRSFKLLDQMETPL
Nature of the series: Inhibitory activity against human cathepsin G at a concentration of 1 x 10e-5 M. The method, boiled down:
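Human leukocyte cathepsin G, assayed with N-succinyl-Ala-Ala-Pro-Phe-4-nitroanilide substrate.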

In series [18] the target is T4, Gastricsin (Homo sapiens) (UniProt P20142).
T4 sequence (whole entry): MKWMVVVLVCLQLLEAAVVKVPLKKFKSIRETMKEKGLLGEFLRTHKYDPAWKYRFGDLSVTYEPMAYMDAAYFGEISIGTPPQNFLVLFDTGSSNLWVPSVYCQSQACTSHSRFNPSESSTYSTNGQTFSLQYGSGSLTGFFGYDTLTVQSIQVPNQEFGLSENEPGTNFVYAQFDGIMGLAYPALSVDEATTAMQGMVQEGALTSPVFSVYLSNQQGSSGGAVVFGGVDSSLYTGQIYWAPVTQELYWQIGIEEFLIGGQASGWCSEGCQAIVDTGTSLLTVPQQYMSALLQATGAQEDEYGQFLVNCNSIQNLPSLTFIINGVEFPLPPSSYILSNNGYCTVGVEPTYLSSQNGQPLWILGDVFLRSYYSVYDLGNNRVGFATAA
Nature of the series: Inhibitory activity against human Gastricsin at a concentration of 1 x 10e-5 M.

Chain of Cathepsin D (Homo sapiens) (P07339 65-162 limits assumed): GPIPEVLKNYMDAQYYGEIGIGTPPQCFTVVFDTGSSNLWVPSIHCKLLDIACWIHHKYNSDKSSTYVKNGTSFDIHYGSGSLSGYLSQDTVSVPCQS
Chain of Cathepsin D (Homo sapiens) (P07339 169-412 limits assumed): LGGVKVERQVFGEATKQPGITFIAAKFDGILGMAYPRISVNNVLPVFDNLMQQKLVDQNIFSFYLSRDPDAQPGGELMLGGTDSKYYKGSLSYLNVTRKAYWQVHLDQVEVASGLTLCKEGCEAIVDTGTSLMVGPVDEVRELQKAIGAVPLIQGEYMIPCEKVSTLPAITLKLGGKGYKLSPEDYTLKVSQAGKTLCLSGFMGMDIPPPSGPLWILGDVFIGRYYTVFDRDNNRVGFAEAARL
Chain of Pepsin A (Sus scrofa) (P00791 60-385 limits assumed): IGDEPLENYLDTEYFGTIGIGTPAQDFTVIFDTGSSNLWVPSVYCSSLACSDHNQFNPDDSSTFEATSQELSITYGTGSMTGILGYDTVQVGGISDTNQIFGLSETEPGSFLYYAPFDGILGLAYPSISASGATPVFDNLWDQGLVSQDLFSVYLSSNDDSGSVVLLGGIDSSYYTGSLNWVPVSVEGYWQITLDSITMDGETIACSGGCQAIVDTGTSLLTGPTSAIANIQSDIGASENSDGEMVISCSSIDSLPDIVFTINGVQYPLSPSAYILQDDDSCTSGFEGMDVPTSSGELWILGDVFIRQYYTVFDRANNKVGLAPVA

`CCCC[C@H](N[C@@H](Cc1ccccc1)C(=O)N1CCC(OCOC)CC1)C(=O)N[C@@H](CC1CCCCC1)[C@@H](O)[C@@H](O)CC(C)C`: the bioavailability (usually dose-corrected exposure relative to a reference, in per cent) in series [1] came out at 2.9%.

For the compound `CCCC[C@H](O[C@@H](Cc1ccccc1)C(=O)N1CCC(OCOC)CC1)C(=O)N[C@@H](CC1CCCCC1)[C@@H](O)C[C@H](C(=O)NCCN1CCOCC1)C(C)C`, the Average AUC in the series with Mustela putorius furo [2] stood at 472 ng·h/mL; with Mustela putorius furo [8] it was 7080 ng·h/mL. In addition, the pIC50 – broadly, the negative decadic logarithm of the IC50, by convention in mol/L – against Renin [3] is 9.00; at Renin [9] it was 8.43. In addition, the Cmax in series [4] was determined as 4350 ng/mL; in series [5], 2770 ng/mL; in [10], 1320 ng/mL. In addition, the logD in series [6] and in series [7] was more than 5 each time. Also, the bioavailability in series [11] was 45%.

The compound `CCCC[C@H](O[C@@H](Cc1ccccc1)C(=O)N1CCC(OCOC)CC1)C(=O)N[C@@H](CC1CCCCC1)[C@@H](O)[C@@H](O)CC(C)C` returned a bioavailability in series [1] of 2.5%. Further, the logD in series [6] and in series [7] was 4.8 in each case.

`CCCC[C@H](O[C@@H](Cc1ccccc1)C(=O)N1CCC(OCOC)CC1)C(=O)N[C@@H](CC1CCCCC1)[C@@H](O)C[C@H](C(=O)NCCCn1ccnc1)C(C)C`: the Average AUC is 410 ng·h/mL in the series with Mustela putorius furo [2] and 3380 ng·h/mL in the series with Mustela putorius furo [8]. The Cmax in series [12] stood at 2420 ng/mL; in series [5], 2790 ng/mL; in series [10], 3390 ng/mL. Also, the logD in series [6] and in series [7] was 4 throughout. In addition, the pIC50 against Renin [9] is 8.52. The compound also displayed a bioavailability in [11] of 25%.

Compound `COc1ccc(C[C@H](NC(=O)CC(C)(C)N)C(=O)N[C@@H](Cc2cnc[nH]2)C(=O)N[C@@H](CC2CCCCC2)[C@@H](O)[C@@H](O)CC(C)C)cc1` had a bioavailability in series [13] (cercopithecidae) of 1.7%.

For the compound `CCCC[C@H](O[C@@H](Cc1ccccc1)C(=O)N1CCC(OCOC)CC1)C(=O)N[C@@H](CC1CCCCC1)[C@@H](O)C[C@H](C(=O)NCCCN1CCOCC1)C(C)C`, the inhibition (usually the percentage by which the read-out fell short of the control) on Pepsin A (Sus scrofa) was found to be 13%; in [14], 6%; against Cathepsin D (Bos taurus), 3%; in series [17], 0%; in series [18], 11%. Moreover, the Average AUC with Mustela putorius furo [2] was 588 ng·h/mL. Moreover, the negative logarithm of the IC50 (pIC50) against Renin [3] was 8.62; in series [16] it was 8.82; against Renin [9], 8.55. Besides, the Cmax in series [4] came out at 6010 ng/mL; in series [5], 4830 ng/mL; in series [10], 2110 ng/mL. Also, the bioavailability amounted to 16% in series [13] (primates) and 28% in series [11]. In addition, the “Avg AUC,” value with Mustela putorius furo [15] was 391 µg/min/mL. Besides, the logD (commonly lipophilicity at a set pH, counting ionised and neutral species) turned out to be 3.3 in series [6] and 4.3 in series [7].

For the compound `CCCC[C@H](N[C@@H](Cc1ccccc1)C(=O)N1CCC(OCOC)CC1)C(=O)N[C@@H](CC1CCCCC1)[C@@H](O)C[C@H](NC(=O)OCCN(C)C)C(C)C`, the results for the Average AUC in the series with Mustela putorius furo [2] and in the series on Mustela putorius furo [8] were 245 ng·h/mL and 5050 ng·h/mL, respectively. Moreover, the pIC50 was 8.82 on Renin [3] and 7.92 on Renin [9]. Further, the Cmax came to 5250 ng/mL in series [4], 2070 ng/mL in [5] and 930 ng/mL in series [10]. For the same compound, the logD in series [6] is 3.8; in series [7] it was 4.6. This compound came in with a bioavailability in series [11] of 62%.

On to `CCCCNC(=O)[C@@H](C[C@H](O)[C@H](CC1CCCCC1)NC(=O)[C@H](CCCC)N[C@@H](Cc1ccccc1)C(=O)N1CCC(OCOC)CC1)C(C)C`, for which the results for the Average AUC in the series on Mustela putorius furo [2] and in the series on Mustela putorius furo [8] were 673 ng·h/mL and 3530 ng·h/mL, respectively. Further, the pIC50 on Renin [3] was 8.74. For the same compound, the figures for the Cmax in [4], in series [5] and in series [10] were 3220 ng/mL, 1540 ng/mL and 2230 ng/mL, respectively. Further, the logD in series [6] and in [7] was more than 4.5 throughout. The bioavailability in series [11] is 16%.

Take `CCCC[C@H](O[C@@H](Cc1ccccc1)C(=O)N1CCC(OCOC)CC1)C(=O)N[C@@H](CC1CCCCC1)[C@@H](O)C[C@H](NC(=O)OCCN(C)C)C(C)C`: the Average AUC in the series on Mustela putorius furo [2] came to 232 ng·h/mL; in the series on Mustela putorius furo [8] it was 2780 ng·h/mL. The Cmax was 1540 ng/mL in series [4], 1190 ng/mL in [5] and 1010 ng/mL in series [10]. The logD is 3.6 in series [6] and more than 4 in series [7]. The pIC50 on Renin [9] is 8.08. In series [11], this compound gave a bioavailability of 36%.

On to `CCCC[C@H](O[C@@H](Cc1ccccc1)C(=O)N1CCC(OCOC)CC1)C(=O)N[C@@H](CC1CCCCC1)[C@@H](O)C[C@H](NC(=O)OCCN1CCOCC1)C(C)C`, for which the Average AUC with Mustela putorius furo [2] came out at 258 ng·h/mL. Moreover, the Cmax is 5010 ng/mL in series [4], 2840 ng/mL in series [5] and 920 ng/mL in [10]. Also, in the series on Mustela putorius furo [15], the “Avg AUC,” value was 363 µg/min/mL. For the same compound, the results for the logD in [6] and in series [7] were 3.6 and 3.7, respectively. The compound further showed a pIC50 against Renin [9] of 8.12. The compound further yielded a bioavailability in series [11] of 70%.

Compound `CCCCNC(=O)[C@@H](C[C@H](O)[C@H](CC1CCCCC1)NC(=O)[C@H](CCCC)O[C@@H](Cc1ccccc1)C(=O)N1CCC(OCOC)CC1)C(C)C` returned a bioavailability in series [1] of 2.5%. Further, the logD in [6] and in series [7] was 4.7 each time.

Values taken from ChEMBL document CHEMBL1126033, “C-terminal modifications of nonpeptide renin inhibitors: improved oral bioavailability via modification of physicochemical properties” (J Med Chem, 1992).
